In ChEMBL document CHEMBL1158389, “Highly twisted adamantyl arotinoids: synthesis, antiproliferative effects and RXR transactivation profiles” (Eur J Med Chem, 2009):
Active and inactive are the calls of the source. No cut-off for these calls is given here.

Experiments:
MIA PaCa-2 = assay: Antiproliferative activity against human MIAPaCa2 cells at 4 uM after 48 hrs by MTT assay; format: functional; settings: MIA PaCa-2, 48 h
Outline: (§1)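 Epithelial cancer lines came from ATCC and were seeded the day before in complete medium: PC-3, SkOV3 and A549 at 3,000/well; MiaPaCa-2 and BxPC-3 at 4,000; T-47D and MDA-MB-468 at 5,000. Medium was switched to 0.5% FBS just before exposure to 4 μM. Read-out was MTT (4 h, 37 °C), SDS/HCl solubilisation, A595 minus cell-free blank. Growth inhibition was taken versus DMSO (≤0.1% v/v) controls, ≥2 experiments in triplicate.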

[1] = target: T1, Retinoic acid receptor beta (Homo sapiens) (UniProt P10826); assay: Inhibition of transactivation activity of Gal4-LBD fused human RARbeta (169 to 448) transfected in atRA-stimulated african green monkey CV1 cells at 4 uM after 6 hrs by Dual-light chemiluminescent assay; format: cell-based; settings: CV-1
T1 sequence (whole entry): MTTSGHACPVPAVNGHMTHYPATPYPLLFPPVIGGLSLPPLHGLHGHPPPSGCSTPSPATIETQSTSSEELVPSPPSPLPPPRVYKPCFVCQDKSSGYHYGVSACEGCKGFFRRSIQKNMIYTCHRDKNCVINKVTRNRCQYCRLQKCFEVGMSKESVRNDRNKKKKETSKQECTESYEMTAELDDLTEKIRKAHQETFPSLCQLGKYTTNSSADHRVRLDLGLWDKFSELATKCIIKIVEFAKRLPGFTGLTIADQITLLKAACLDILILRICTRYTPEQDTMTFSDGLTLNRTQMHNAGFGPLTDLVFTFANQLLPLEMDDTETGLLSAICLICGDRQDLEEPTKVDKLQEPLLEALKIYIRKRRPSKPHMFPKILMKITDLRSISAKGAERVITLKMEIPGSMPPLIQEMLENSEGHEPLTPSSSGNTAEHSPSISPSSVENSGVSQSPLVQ
Outline: (§2)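 Gal4 DBD (1–147) was fused to hRARα (156–462) or hRARβ (169–448) LBD. CV-1 cells (20,000/well) were co-transfected with 10 ng Gal4-LBD, 100 ng UAS-luciferase and 25 ng β-gal vector. After 16 h the medium was replaced with medium containing 5% charcoal-treated FBS. Cells got atRA plus test compound at 10-, 40- or 200-fold excess (0.2, 0.8, 4 μM) for 6 h. Luciferase and β-galactosidase were read by chemiluminescence.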

[2] = target: T2, Retinoic acid receptor gamma (Homo sapiens) (UniProt P13631); assay: Inhibition of transactivation activity of Gal4-LBD fused human RARgamma (178 to 454) transfected in atRA-stimulated african green monkey CV1 cells at 4 uM after 20 hrs by Dual-light chemiluminescent assay; settings: CV-1
T2 sequence (whole entry): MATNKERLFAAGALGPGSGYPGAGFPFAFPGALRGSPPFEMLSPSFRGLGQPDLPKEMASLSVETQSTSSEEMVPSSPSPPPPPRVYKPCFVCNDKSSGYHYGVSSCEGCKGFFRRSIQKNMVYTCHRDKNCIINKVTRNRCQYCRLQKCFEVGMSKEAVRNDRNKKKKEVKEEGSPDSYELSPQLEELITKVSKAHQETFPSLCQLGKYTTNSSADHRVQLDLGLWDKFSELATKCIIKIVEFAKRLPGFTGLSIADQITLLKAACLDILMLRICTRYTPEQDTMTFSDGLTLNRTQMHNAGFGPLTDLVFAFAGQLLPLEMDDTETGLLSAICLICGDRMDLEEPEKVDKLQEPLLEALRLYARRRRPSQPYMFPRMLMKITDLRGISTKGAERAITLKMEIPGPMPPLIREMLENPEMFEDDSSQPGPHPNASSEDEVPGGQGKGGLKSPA

PC-3 = assay: Antiproliferative activity against human PC3 cells at 4 uM after 48 hrs by MTT assay; format: functional; settings: PC-3, 48 h; outline: as §1
SK-OV-3 = assay: Antiproliferative activity against human SKOV3 cells at 4 uM after 48 hrs by MTT assay; format: functional; settings: SK-OV-3, 48 h; outline: as §1
[3] = target: T3, Retinoic acid receptor alpha (Homo sapiens) (UniProt P10276); assay: Transactivation of Gal4-LBD fused human RARalpha (156 to 454) transfected in african green monkey CV1 cells assessed as luciferase activity at 2 uM after 6 hrs by Dual-light chemiluminescent assay; format: cell-based; settings: CV-1
T3 sequence (whole entry): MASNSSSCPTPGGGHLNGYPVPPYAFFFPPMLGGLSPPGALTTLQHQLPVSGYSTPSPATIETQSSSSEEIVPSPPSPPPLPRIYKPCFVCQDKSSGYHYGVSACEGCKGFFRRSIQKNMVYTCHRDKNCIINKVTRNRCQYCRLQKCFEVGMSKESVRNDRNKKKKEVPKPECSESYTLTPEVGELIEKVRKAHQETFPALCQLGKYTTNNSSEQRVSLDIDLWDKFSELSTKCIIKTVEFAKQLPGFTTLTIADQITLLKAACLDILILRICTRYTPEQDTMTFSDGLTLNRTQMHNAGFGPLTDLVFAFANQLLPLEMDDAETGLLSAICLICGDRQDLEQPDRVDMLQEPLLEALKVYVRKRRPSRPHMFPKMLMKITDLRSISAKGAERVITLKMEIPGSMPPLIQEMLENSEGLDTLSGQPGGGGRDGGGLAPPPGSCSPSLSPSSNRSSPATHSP

Jurkat [4] = assay: Antiproliferative activity against human Jurkat T cells after 48 hrs by MTT assay
T47D = assay: Antiproliferative activity against human T47D cells at 4 uM after 48 hrs by MTT assay; format: functional; outline: as §1
[5] = target: T3, Retinoic acid receptor alpha (Homo sapiens); assay: Inhibition of transactivation activity of Gal4-LBD fused human RARalpha (156 to 454) transfected in atRA-stimulated african green monkey CV1 cells at 0.2 uM after 6 hrs by Dual-light chemiluminescent assay; format: cell-based; outline: as §2
Jurkat [6] = assay: Antiproliferative activity against human Jurkat T cells at 62.5 nM after 48 hrs by MTT assay; format: functional, cell-based
Outline: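 Jurkat T cells were resuspended at 10^5 cells/mL in RPMI with 0.5% FBS (10,000/well) and seeded immediately before dosing at 62.5 nM–2 μM for two days. Viability was read by MTT (4 h, 37 °C), formazan dissolved in 10% SDS/10 mM HCl, A595 with cell-free background subtracted. Values are relative to DMSO controls (≤0.1% v/v); at least two experiments in triplicate.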

A549 = assay: Antiproliferative activity against human A549 cells at 4 uM after 72 hrs by MTT assay; format: functional; settings: A549, 72 h; outline: as §1
[7] = target: T1, Retinoic acid receptor beta (Homo sapiens); assay: Transactivation of Gal4-LBD fused human RARbeta (169 to 448) transfected in african green monkey CV1 cells assessed as luciferase activity at 2 uM after 6 hrs by Dual-light chemiluminescent assay; format: cell-based; settings: CV-1
Outline: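 Transfected CV-1 cells carried Gal4-LBD constructs: hRARα 156–462, hRARβ 169–448, hRARγ 178–454 or mRXRα 218–467. Transfection used 10 ng Gal4-LBD, 100 ng UAS-luciferase and 25 ng β-gal vector. After 16 h the medium was changed to 5% charcoal-treated FBS. Cells were stimulated with 2 μM analog for 6 h (RARα, RARβ, RXRα) or 20 h (RARγ). Reference agonists were 1 μM atRA (RARα) and 1 μM 9cRA (RXRα). Luciferase and β-galactosidase were read by chemiluminescence.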

[8] = target: T4, Retinoic acid receptor RXR-alpha (Mus musculus, UniProt P28700); assay: Transactivation of Gal4-LBD fused mouse RXRalpha (218 to 467) transfected in african green monkey CV1 cells assessed as luciferase activity at after 6 hrs by Dual-light chemiluminescent assay; format: cell-based, CV-1
T4 sequence (P28700 whole entry): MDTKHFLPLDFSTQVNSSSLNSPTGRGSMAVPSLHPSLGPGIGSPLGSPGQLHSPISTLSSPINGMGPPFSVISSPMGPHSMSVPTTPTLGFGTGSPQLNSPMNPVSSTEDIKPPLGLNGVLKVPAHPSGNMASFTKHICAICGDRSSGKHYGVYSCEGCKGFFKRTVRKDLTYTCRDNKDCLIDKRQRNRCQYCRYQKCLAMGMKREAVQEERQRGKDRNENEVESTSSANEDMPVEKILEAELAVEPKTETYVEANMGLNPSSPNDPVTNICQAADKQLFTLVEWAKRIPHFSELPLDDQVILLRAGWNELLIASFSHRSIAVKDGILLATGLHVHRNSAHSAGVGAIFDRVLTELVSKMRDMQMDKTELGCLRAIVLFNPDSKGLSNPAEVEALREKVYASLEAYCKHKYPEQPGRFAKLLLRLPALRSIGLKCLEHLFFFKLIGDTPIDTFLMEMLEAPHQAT

MDA-MB-468 = assay: Antiproliferative activity against human MDA-MB-468 cells at 4 uM after 48 hrs by MTT assay; format: functional; settings: MDA-MB-468, 48 h; outline: as §1
BXPC-3 = assay: Antiproliferative activity against human BxPC3 cells at 4 uM after 48 hrs by MTT assay; format: functional; settings: BXPC-3, 48 h; outline: as §1
Jurkat [9] = assay: Induction of apoptosis in human Jurkat T cells assessed as induction of DEVDase activity at 1 uM after 4 hrs by fluorescence assay; format: functional, cell-based
Outline: (§3)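 Jurkat cells (40,000/well, 10^6 cells/mL, RPMI with 0.5% FBS) were treated for 4 h; controls got 0.1% DMSO. Lysis was in CE buffer (PIPES pH 7, NP-40, cytochalasin B, protease inhibitors) for 30 min at 4 °C. Lysates were mixed with 2x caspase buffer (HEPES pH 7.4, CHAPS, sucrose) holding 100 μM Ac-DEVD-AFC and incubated at 37 °C for 30 min. AFC was read every 2 min, ex 390/em 510 nm.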

Jurkat [10] = assay: Induction of apoptosis in human Jurkat T cells assessed as induction of DEVDase activity at 4 uM after 4 hrs by fluorescence assay; format: functional, cell-based; outline: as §3
[11] = target: T3, Retinoic acid receptor alpha (Homo sapiens); assay: Inhibition of transactivation activity of Gal4-LBD fused human RARalpha (156 to 454) transfected in atRA-stimulated african green monkey CV1 cells at 4 uM after 6 hrs by Dual-light chemiluminescent assay; format: cell-based; settings: CV-1; outline: as §2

SMILES	inhibition at 4 µM (MIA PaCa-2) [%]	Activity [1]	Activity [2]	inhibition at 4 µM (PC-3) [%]	inhibition at 4 µM (SK-OV-3) [%]	Activity [3]	IC50 (Jurkat [4]) [nM]	inhibition at 4 µM (T47D) [%]	inhibition ([5]; CV-1, 0.2 uM)	Activity (Jurkat [6])	inhibition at 4 µM (A549) [%]	Activity [7]	EC50 [8] [nM]	inhibition at 4 µM (MDA-MB-468) [%]	inhibition at 4 µM (BXPC-3) [%]	Activity (Jurkat [9])	Activity (Jurkat [10])	inhibition [11] [%]	inhibition ([5]; CV-1, 4 uM, in the assay text read “at 4 uM” for “at 0.2 uM”) [%]
Cc1cc(O)c(C23CC4CC(CC(C4)C2)C3)cc1-c1ccc(/C=C/C(=O)O)cc1Cl	26.3	inactive	inactive	68.7	65.1	inactive	1410	24.2	inactive	inactive	23.7	inactive	576	24.9	36	–	–	–	–
C/C(=C/c1ccc(C(=O)O)cc1)c1ccc(O)c(C23CC4CC(CC(C4)C2)C3)c1	76.1	–	–	92.3	67	inactive	82	62.7	–	–	79	inactive	–	76.7	95.7	Active	Active	–	–
Cc1cc(O)c(C23CC4CC(CC(C4)C2)C3)cc1-c1ccc2cc(C(=O)O)ccc2c1Cl	91.5	inactive	inactive	97.7	87	inactive	435	55.8	inactive	–	88.1	inactive	–	59.2	94.7	Active	–	27	–
COCCOCOc1ccc(C(=O)/C=C/c2ccc(C(=O)O)cc2)cc1C12CC3CC(CC(C3)C1)C2	74.9	Active	Active	92.1	61.5	inactive	287	50.6	–	–	42.1	inactive	–	72.4	96.6	Active	Active	–	90
COCCOCOc1cc(C)c(-c2ccc(/C=C/C(=O)O)cc2Cl)cc1C12CC3CC(CC(C3)C1)C2	63.3	inactive	inactive	72	80.1	inactive	1870	29.1	inactive	–	51.1	inactive	600	42	45.8	–	–	27	–
